Each structure is given as a SMILES string. The source made the active and inactive calls. No cut-off for these calls is given here.

Experiment [1] is described as follows: Antiinflammatory activity in human neutrophils assessed as inhibition of LPS-induced intracellular TNFalpha expression at 1 ug/mL after 3 hrs by flow cytometry. Further details: scale not given: the % may be the effect or the level left. It counts as functional, Neutrophil. A digest of the protocol:
(§1)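 Neutrophils were isolated from human blood: spun at 250g for 20 min, and the platelet-rich layer was discarded. The lower layer was spun at 1800g, and the buffy coat was layered on histopaque and spun at 700g. RBCs were lysed and the cells washed with PBS. Cells were given LPS plus compound for 3 h in a CO2 incubator, permeabilised, stained 30 min in the dark with conjugated anti-TNF-α mAb, and read by flow cytometry.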
For orientation: Flow cytometry measures light scatter and fluorescence of single cells or particles in a stream.

Experiment [2] concerns Neutrophil (Homo sapiens). Briefly: Antiinflammatory activity in human neutrophils assessed as inhibition of LPS-induced intracellular TNFalpha expression.
Experiment [3] can be described thus: Antiinflammatory activity in human neutrophils assessed as inhibition of LPS-induced intracellular TNFalpha expression at 10 ug/mL after 3 hrs by flow cytometry. It counts as functional, Neutrophil. Further details: scale not given: the % may be the effect or the level left. A digest of the protocol: as §1

Consider `C=CCO[C@H]1[C@H](OC)[C@H]2OC(C)(C)O[C@H]2[C@@H]2OC(C)(C)O[C@H]12`, for which the Activity in experiment [1] was 34.98%.

Regarding `CCCC(=O)O[C@@H]1[C@@H](O)[C@@H](O)[C@H](O)[C@H](O)[C@H]1OC`, the Activity in experiment [1] is given as 8.36%.

For `CO[C@@H]1[C@@H](OC(=O)c2ccccc2)[C@@H](OC(=O)c2ccccc2)[C@H](OC(=O)c2ccccc2)[C@H](OC(=O)c2ccccc2)[C@H]1OC(=O)c1ccccc1`, the Activity in experiment [1] is listed as 51.71%. Also, in experiment [2], the outcome was Active.

As to `CO[C@@H]1[C@@H](OC(C)=O)[C@@H](OC(C)=O)[C@H](O)[C@H](OC(C)=O)[C@H]1OC(C)=O`, in experiment [1], the Activity turned out to be 33.46%.

On to `C=CCO[C@@H]1[C@@H](O)[C@@H](O)[C@H](O)[C@H](O)[C@H]1OC`, for which, in experiment [1], the Activity was 29.65%.

In the case of `CCCC(=O)O[C@H]1[C@H](OC(=O)CCC)[C@H](OC(=O)CCC)[C@@H](OC)[C@H](OC(=O)CCC)[C@H]1OC(=O)CCC`, in experiment [1], the Activity amounted to 52.47%. Besides, the outcome in experiment [2] was Active.

Consider `CO[C@H]1[C@H](O)[C@@H](O)[C@@H](O)[C@H](O)[C@@H]1O` [METHYLINOSITOL], for which the Activity in experiment [1] was 30.03%.

Turning to `COc1ccc(C2CNC(=O)C2)cc1OC1CCCC1` (stereo not drawn) [ROLIPRAM], in experiment [3], the Activity is reported as 52.85%.

Take `CO[C@H]1C(=O)[C@H]2OC(C)(C)O[C@H]2[C@@H]2OC(C)(C)O[C@@H]21`: in experiment [1], the Activity worked out at 50.57%. Moreover, in experiment [2], the outcome was Active.

On to `CO[C@H]1[C@H](Cl)[C@H]2OC(C)(C)O[C@H]2[C@@H]2OC(C)(C)O[C@@H]21`, for which the Activity in experiment [1] worked out at 37.64%.

`CO[C@@H]1[C@@H](O)[C@@H](O)[C@H](O)[C@H](O)[C@H]1OC`: in experiment [1], the Activity is 39.16%.

Consider `CCC(=O)O[C@H]1[C@H](OC)[C@H]2OC(C)(C)O[C@H]2[C@@H]2OC(C)(C)O[C@H]12`, for which the Activity in experiment [1] turned out to be 32.14%.

In the case of `CO[C@H]1[C@H](OC(C)=O)[C@H]2OC(C)(C)O[C@H]2[C@@H]2OC(C)(C)O[C@H]12`, the Activity in experiment [1] turned out to be 42.58%.

With `CO[C@H]1[C@H](O)[C@H]2OC(C)(C)O[C@H]2[C@@H]2OC(C)(C)O[C@@H]21`, the Activity in experiment [1] turned out to be 13.09%.

In the case of `CCCC(=O)O[C@H]1[C@H](OC)[C@H]2OC(C)(C)O[C@H]2[C@@H]2OC(C)(C)O[C@H]12`, the Activity in experiment [1] was determined as 39.54%.

Turning to `CO[C@H]1[C@H](OC(C)=O)[C@@H](OC(C)=O)[C@@H](OC(C)=O)[C@H](O)[C@@H]1OC(C)=O`, the Activity in experiment [1] was 1.14%.

Take `CCC(=O)O[C@H]1[C@H](OC(=O)CC)[C@H](OC(=O)CC)[C@@H](OC)[C@H](OC(=O)CC)[C@H]1OC(=O)CC`: the Activity in experiment [1] was 30.79%.

With `CCC(=O)O[C@@H]1[C@@H](O)[C@@H](O)[C@H](O)[C@H](O)[C@H]1OC`, in experiment [1], the Activity worked out at 20.91%.

`CO[C@@H]1[C@@H](O)[C@@H](O)[C@H](O)[C@H](O)[C@H]1OC(=O)C(C)C`: the Activity in experiment [1] came out at 17.85%.

For `CO[C@@H]1[C@@H](O)[C@@H](O)[C@H](O)[C@H](O)[C@H]1OC(C)=O`, the Activity in experiment [1] is 2.28%.

Consider `CO[C@H]1[C@H](OC)[C@H]2OC(C)(C)O[C@H]2[C@@H]2OC(C)(C)O[C@H]12`, for which the Activity in experiment [1] came to 33.33%.

On to `CO[C@H]1[C@H](OC(=O)C(C)C)[C@H]2OC(C)(C)O[C@H]2[C@@H]2OC(C)(C)O[C@H]12`, for which the Activity in experiment [1] came to 20.65%.

Take `CCO[C@H]1[C@H](OC)[C@H]2OC(C)(C)O[C@H]2[C@@H]2OC(C)(C)O[C@H]12`: the Activity in experiment [1] is 38.4%.

For the compound `CCO[C@@H]1[C@@H](O)[C@@H](O)[C@H](O)[C@H](O)[C@H]1OC`, in experiment [1], the Activity worked out at 36.5%.

For `CO[C@@H]1[C@@H](OC(C)=O)[C@@H](OC(C)=O)[C@H](OC(C)=O)[C@H](OC(C)=O)[C@H]1OC(C)=O`, the Activity in experiment [1] was found to be 33.46%.
